Assay results: ChEMBL document CHEMBL1127026, “Novel antagonists of 5-HT3 receptors. Synthesis and biological evaluation of piperazinylquinoxaline derivatives” (J Med Chem, 1993)

Columns and labels:
Cavia porcellus = organism: Cavia porcellus; test: Antagonism to 2-methyl-5-HT induced contractions in guinea pig ileum; type: functional; conditions: read-out: pA2 (converted)
In short: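 Isometric recording at 0.5 g resting tension in physiological salt solution gassed with 95% O2/5% CO2 at 37 °C, after 30-min equilibration. Tissue incubated 30 min with a single antagonist concentration before agonist; pA2 calculated against 2-methyl-5-HT by Furchgott's single-concentration method, […]. Means of three to six experiments.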

[1] = biological target: Serotonin 1 (5-HT1) receptor (Rattus norvegicus, UniProt P28564+P30940+P19327+P28565); test: Displacement of binding of [3H]-5-HT to 5-hydroxytryptamine 1 receptor in rat cerebral cortex; type: tissue-based
In short: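 Rat cortical membranes homogenized in 50 mM Tris-HCl, centrifuged, pre-incubated at 37 °C for 10 min, then resuspended with 0.1% ascorbic acid and 10 μM pargyline. Incubated with 0.3 nM [3H]-5-HT for 10 min at 37 °C. Nonspecific binding defined with 10 μM 5-HT. Filtered and counted by scintillation. Means of 3-6 experiments.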

[2] = biological target: T1, Serotonin 3 (5-HT3) receptor (Rattus norvegicus, UniProt P35563+Q9JJ16); test: Displacement of binding of [3H]-BRL 43694 to 5-hydroxytryptamine 3 receptor in rat cerebral cortex; type: tissue-based
T1 sequence (P35563 whole entry): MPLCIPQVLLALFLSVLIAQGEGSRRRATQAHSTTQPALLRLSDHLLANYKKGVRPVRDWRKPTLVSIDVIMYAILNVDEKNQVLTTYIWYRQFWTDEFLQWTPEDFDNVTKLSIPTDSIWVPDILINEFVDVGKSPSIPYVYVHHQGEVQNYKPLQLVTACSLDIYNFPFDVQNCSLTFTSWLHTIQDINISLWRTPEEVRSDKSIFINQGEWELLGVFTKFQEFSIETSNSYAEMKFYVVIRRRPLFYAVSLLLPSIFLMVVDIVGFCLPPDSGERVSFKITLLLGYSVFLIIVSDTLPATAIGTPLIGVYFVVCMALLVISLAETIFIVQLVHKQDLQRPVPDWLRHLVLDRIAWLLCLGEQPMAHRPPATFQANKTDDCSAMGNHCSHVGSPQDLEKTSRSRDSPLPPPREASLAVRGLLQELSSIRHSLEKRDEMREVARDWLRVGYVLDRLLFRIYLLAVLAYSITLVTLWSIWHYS
T1 sequence (Q9JJ16 whole entry): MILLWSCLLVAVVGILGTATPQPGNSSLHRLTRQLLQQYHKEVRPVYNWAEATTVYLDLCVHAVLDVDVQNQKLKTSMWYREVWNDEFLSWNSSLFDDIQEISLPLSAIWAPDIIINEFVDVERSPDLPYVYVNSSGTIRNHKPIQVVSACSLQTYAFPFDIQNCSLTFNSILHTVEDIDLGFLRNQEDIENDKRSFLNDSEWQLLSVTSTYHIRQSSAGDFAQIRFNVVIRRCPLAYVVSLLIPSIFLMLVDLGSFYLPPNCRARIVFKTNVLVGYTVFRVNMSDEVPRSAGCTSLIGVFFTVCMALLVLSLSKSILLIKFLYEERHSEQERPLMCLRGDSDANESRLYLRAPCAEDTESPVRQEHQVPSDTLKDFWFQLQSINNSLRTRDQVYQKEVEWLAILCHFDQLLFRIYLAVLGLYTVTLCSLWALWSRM

Rattus norvegicus = test: Tested in vivo for antagonistic activity to bradycardic effect of 5-HT in anesthetized rats; type: functional; conditions: read-out: ID50
In short: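 Male Sprague-Dawley rats (500-550 g), urethane 1 g/kg ip. Heart rate derived from carotid arterial pressure. Serotonin 4 μg/kg iv bolus every 15 min; compounds given iv via the jugular vein 2 min before serotonin. Percent inhibition of bradycardia recorded; ID50 by Litchfield-Wilcoxon.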

[3] = biological target: Serotonin 2 (5-HT2) receptor (Rattus norvegicus) (UniProt P30994+P08909+P14842); test: Tested for antagonistic activity against 5-hydroxytryptamine 2 receptor from rat thoracic aorta; type: functional, tissue-based; set-up: concentration or dose not given beside the values; conditions: concentration not given here
Chain of Serotonin 2 (5-HT2) receptor (Rattus norvegicus) (P08909 whole entry, looked up): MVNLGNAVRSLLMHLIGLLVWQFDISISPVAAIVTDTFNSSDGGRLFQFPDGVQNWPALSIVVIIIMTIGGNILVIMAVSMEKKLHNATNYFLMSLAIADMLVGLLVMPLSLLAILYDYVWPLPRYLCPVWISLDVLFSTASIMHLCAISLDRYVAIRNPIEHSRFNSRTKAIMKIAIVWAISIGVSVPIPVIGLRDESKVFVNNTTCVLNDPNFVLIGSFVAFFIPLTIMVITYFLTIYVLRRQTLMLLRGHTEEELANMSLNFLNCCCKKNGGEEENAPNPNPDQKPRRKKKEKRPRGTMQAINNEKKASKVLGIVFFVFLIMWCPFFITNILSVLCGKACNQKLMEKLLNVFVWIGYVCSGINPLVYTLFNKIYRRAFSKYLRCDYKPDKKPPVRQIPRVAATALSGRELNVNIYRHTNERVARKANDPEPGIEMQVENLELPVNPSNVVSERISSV
Chain of Serotonin 2 (5-HT2) receptor (Rattus norvegicus) (P14842 whole entry, looked up): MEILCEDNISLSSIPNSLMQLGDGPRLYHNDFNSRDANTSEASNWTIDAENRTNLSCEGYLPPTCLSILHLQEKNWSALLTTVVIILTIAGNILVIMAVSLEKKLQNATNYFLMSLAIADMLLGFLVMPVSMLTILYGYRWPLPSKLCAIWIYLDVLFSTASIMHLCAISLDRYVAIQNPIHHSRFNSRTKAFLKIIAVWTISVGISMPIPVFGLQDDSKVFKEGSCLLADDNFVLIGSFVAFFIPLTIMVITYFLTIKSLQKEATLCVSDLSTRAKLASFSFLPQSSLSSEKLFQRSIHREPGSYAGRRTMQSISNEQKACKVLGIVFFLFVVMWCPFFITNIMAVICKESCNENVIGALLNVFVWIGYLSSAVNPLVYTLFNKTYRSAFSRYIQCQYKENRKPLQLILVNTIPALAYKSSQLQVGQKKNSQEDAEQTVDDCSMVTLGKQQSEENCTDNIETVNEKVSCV
Chain of Serotonin 2 (5-HT2) receptor (Rattus norvegicus) (P30994 whole entry, looked up): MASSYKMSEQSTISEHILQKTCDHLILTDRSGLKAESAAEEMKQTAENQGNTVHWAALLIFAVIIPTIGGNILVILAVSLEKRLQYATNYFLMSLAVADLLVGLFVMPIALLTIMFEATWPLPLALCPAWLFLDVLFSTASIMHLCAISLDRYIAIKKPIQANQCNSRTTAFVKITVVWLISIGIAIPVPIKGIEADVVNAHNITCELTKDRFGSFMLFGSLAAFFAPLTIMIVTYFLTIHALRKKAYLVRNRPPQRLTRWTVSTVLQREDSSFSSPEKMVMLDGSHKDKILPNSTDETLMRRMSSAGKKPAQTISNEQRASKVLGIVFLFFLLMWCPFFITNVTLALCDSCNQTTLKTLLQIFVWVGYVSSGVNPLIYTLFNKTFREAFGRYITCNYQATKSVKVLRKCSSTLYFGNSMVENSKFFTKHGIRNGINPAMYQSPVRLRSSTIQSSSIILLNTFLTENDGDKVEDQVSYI
In short: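 Thoracic aorta rings (2-3 mm) from male Wistar rats (200-250 g), resting tension 1.5 g, equilibrated 60-90 min. Contracted with 5-HT 3×10^-6 M, taken as 100%. Compounds at 10^-5 M were incubated for 30 min before 5-HT was re-added. Inhibition given as % of the prior response. Means ± SE of 4-6 experiments.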

[4] = tested on: 5-HT3 receptor (Cavia porcellus); test: Tested for the antagonistic activity against 5-hydroxytryptamine 3 receptor from guinea pig ileum; set-up: concentration or dose not given beside the values; conditions: concentration not given here

Compound	Ki [1] [nM]	Ki [2] [nM]	inhibition [3] [%]	inhibition [4] [%]	Kb (Cavia porcellus) [nM]	ED50 (Rattus norvegicus) [mg/kg]
CN1[C@@H]2CC[C@H]1C[C@@H](OC(=O)c1c[nH]c3ccccc13)C2.Cl	> 1000	3.8	2.4	–	3.98	0.002
N#Cc1nc2ccccc2nc1N1CCN(c2ccccc2)CC1	–	–	8.4	21.9	–	–
N#Cc1nc2ccccc2nc1N1CCN(Cc2ccc3c(c2)OCO3)CC1	–	–	–	28.4	–	–
N#Cc1nc2ccccc2nc1N1CCNCC1	345	90	9.1	63.7	1580	0.027
N#Cc1nc2ccccc2nc1N1CCN(c2ccc([N+](=O)[O-])cc2)CC1	–	–	–	18	–	–
Cc1nccn1CC1CCc2c(c3ccccc3n2C)C1=O (centres undefined) [ONDANSETRON]	–	–	0.6	–	126	0.0004
N#Cc1nc2ccccc2nc1N1CCN(c2ccc(Cl)cc2)CC1	–	–	7	11	–	–
N#Cc1nc2ccccc2nc1N1CCN(c2ccc(F)cc2)CC1	–	–	–	21.4	–	–
N#Cc1nc2ccccc2nc1N1CCN(c2cccc(C(F)(F)F)c2)CC1	–	–	18.3	39.5	–	–
N#Cc1nc2cc([N+](=O)[O-])ccc2nc1N1CCNCC1	–	–	–	7.7	–	–
CN1CCN(c2nc3ccccc3nc2C#N)CC1	–	–	–	48.4	–	–

Further lines, with some results ahead:

Ki [1] [nM]	Ki [2] [nM]	inhibition [3] [%]	inhibition [4] [%]	Compound	Kb (Cavia porcellus) [nM]	ED50 (Rattus norvegicus) [mg/kg]
–	–	5.1	14.4	CCOC(=O)CN1CCN(c2nc3ccccc3nc2C#N)CC1	–	–
–	–	3.9	18	CCCCCN1CCN(c2nc3ccccc3nc2C#N)CC1	–	–
> 1000	40	12.5	63.3	CCCN1CCN(c2nc3ccccc3nc2C#N)CC1	1000	0.38
–	–	20.5	12.4	N#Cc1nc2ccccc2nc1N1CCN(Cc2ccccc2)CC1	–	–
–	–	–	7.4	CC(=O)c1ccc(N2CCN(c3nc4ccccc4nc3C#N)CC2)cc1	–	–
–	–	4.6	15.8	Cc1ccc(N2CCN(c3nc4ccccc4nc3C#N)CC2)cc1	–	–
> 1000	100	9.1	80.5	CCN1CCN(c2nc3ccccc3nc2C#N)CC1	63.1	0.015
–	–	–	21.3	CCN1CCN(c2nc3ccc([N+](=O)[O-])cc3nc2C#N)CC1	–	–
–	–	25	29.2	N#Cc1nc2ccccc2nc1N1CCN(CCc2ccccc2)CC1	–	–
–	–	4.6	3.5	COc1cccc(N2CCN(c3nc4ccccc4nc3C#N)CC2)c1	–	–
–	–	–	10.6	COc1ccccc1N1CCN(c2nc3ccccc3nc2C#N)CC1	–	–
> 1000	8	9.1	–	C=CCN1CCN(c2nc3ccccc3nc2C#N)CC1	0.0631	0.02
–	–	–	43.5	CCN1CCN(c2nc3ccc(N)cc3nc2C#N)CC1	–	–
–	–	–	12.5	CCCCN1CCN(c2nc3ccccc3nc2C#N)CC1	–	–
